Measurements: ChEMBL document CHEMBL4689842, “EUbOPEN Chemogenomics Library wave 1” (2021)

Test system: HEK-293T
Assay: Multiplex assay against HEK293T;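 for Population Tubulin-Different-Phenotype (%): share of the cells with healthy nuclei that show this phenotype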
Format: toxicity, cell-based
Settings: human
Outline: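 Tubulin, mitochondrial-mass and membrane-permeability phenotypes are per cents of healthy-nucleus cells. Cells were gated by CellPathfinder machine learning into Hoechst high-intensity objects or normal cells, normal cells into healthy, pyknosed or fragmented nuclei, and pyknosed cells into mitotic or apoptotic. Before that, live cells stained at seeding with Hoechst33342, BioTracker Green Microtubule Cytoskeleton Dye, MitoTracker Red and Annexin V Alexa Fluor 680 were imaged on a CQ1 microscope at 37°C and 5% CO2 after compound addition.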

[1] = 12 h, 1 µM, compound concentration 1 uM, replicate 1
[2] = 12 h, 1 µM, compound concentration 1 uM, replicate 2
[3] = 12 h, 10 µM, compound concentration 10 uM, replicate 1
[4] = 12 h, 10 µM, compound concentration 10 uM, replicate 2
[5] = 24 h, 1 µM, compound concentration 1 uM, replicate 1
[6] = 24 h, 1 µM, compound concentration 1 uM, replicate 2
[7] = 24 h, 10 µM, compound concentration 10 uM, replicate 1
[8] = 24 h, 10 µM, compound concentration 10 uM, replicate 2
[9] = 48 h, 1 µM, compound concentration 1 uM, replicate 1
[10] = 48 h, 1 µM, compound concentration 1 uM, replicate 2
[11] = 48 h, 10 µM, compound concentration 10 uM, replicate 1
[12] = 48 h, 10 µM, compound concentration 10 uM, replicate 2

Compound: CN1CCC(=C2c3ccccc3CC(=O)c3sccc32)CC1.O=C(O)/C=C/C(=O)O [KETOTIFEN FUMARATE]
- Population Apoptotic (%) [1]: 46%
- Population Fragmented Nuclei (%) [1]: 10%
- Population Healthy Nuclei (%) [1]: 37%
- Population Hoechst High Intensity Objects (%) [1]: 13%
- Population Membrane Permeable-Phenotype (%) [1]: 5%
- Population Mitochondria Different-Phenotype (%) [1]: 73%
- Population Mitotic Cells (%) [1]: 53%
- Population Normal (%) [1]: 86%
- Population Pyknosed Nuclei (%) [1]: 51%
- Population Tubulin-Different-Phenotype (%) [1]: 40%
- Total Cell Count [1]: 288
- Population Apoptotic (%) [2]: 13%
- Population Fragmented Nuclei (%) [2]: 4%
- Population Healthy Nuclei (%) [2]: 40%
- Population Hoechst High Intensity Objects (%) [2]: 4%
- Population Membrane Permeable-Phenotype (%) [2]: 12%
- Population Mitochondria Different-Phenotype (%) [2]: 17%
- Population Mitotic Cells (%) [2]: 86%
- Population Normal (%) [2]: 95%
- Population Pyknosed Nuclei (%) [2]: 54%
- Population Tubulin-Different-Phenotype (%) [2]: 28%
- Total Cell Count [2]: 211
- Population Apoptotic (%) [3]: 71%
- Population Fragmented Nuclei (%) [3]: 11%
- Population Healthy Nuclei (%) [3]: 28%
- Population Hoechst High Intensity Objects (%) [3]: 10%
- Population Membrane Permeable-Phenotype (%) [3]: 4%
- Population Mitochondria Different-Phenotype (%) [3]: 98%
- Population Mitotic Cells (%) [3]: 28%
- Population Normal (%) [3]: 89%
- Population Pyknosed Nuclei (%) [3]: 60%
- Population Tubulin-Different-Phenotype (%) [3]: 97%
- Total Cell Count [3]: 298
- Population Apoptotic (%) [4]: 54%
- Population Fragmented Nuclei (%) [4]: 7%
- Population Healthy Nuclei (%) [4]: 22%
- Population Hoechst High Intensity Objects (%) [4]: 5%
- Population Membrane Permeable-Phenotype (%) [4]: 0%
- Population Mitochondria Different-Phenotype (%) [4]: 100%
- Population Mitotic Cells (%) [4]: 45%
- Population Normal (%) [4]: 94%
- Population Pyknosed Nuclei (%) [4]: 69%
- Population Tubulin-Different-Phenotype (%) [4]: 100%
- Total Cell Count [4]: 177
- Population Apoptotic (%) [5]: 50%
- Population Fragmented Nuclei (%) [5]: 12%
- Population Healthy Nuclei (%) [5]: 42%
- Population Hoechst High Intensity Objects (%) [5]: 8%
- Population Membrane Permeable-Phenotype (%) [5]: 7%
- Population Mitochondria Different-Phenotype (%) [5]: 67%
- Population Mitotic Cells (%) [5]: 49%
- Population Normal (%) [5]: 91%
- Population Pyknosed Nuclei (%) [5]: 44%
- Population Tubulin-Different-Phenotype (%) [5]: 49%
- Total Cell Count [5]: 307
- Population Apoptotic (%) [6]: 13%
- Population Fragmented Nuclei (%) [6]: 3%
- Population Healthy Nuclei (%) [6]: 55%
- Population Hoechst High Intensity Objects (%) [6]: 2%
- Population Membrane Permeable-Phenotype (%) [6]: 14%
- Population Mitochondria Different-Phenotype (%) [6]: 20%
- Population Mitotic Cells (%) [6]: 86%
- Population Normal (%) [6]: 97%
- Population Pyknosed Nuclei (%) [6]: 41%
- Population Tubulin-Different-Phenotype (%) [6]: 48%
- Total Cell Count [6]: 251
- Population Apoptotic (%) [7]: 75%
- Population Fragmented Nuclei (%) [7]: 12%
- Population Healthy Nuclei (%) [7]: 32%
- Population Hoechst High Intensity Objects (%) [7]: 11%
- Population Membrane Permeable-Phenotype (%) [7]: 1%
- Population Mitochondria Different-Phenotype (%) [7]: 97%
- Population Mitotic Cells (%) [7]: 24%
- Population Normal (%) [7]: 88%
- Population Pyknosed Nuclei (%) [7]: 55%
- Total Cell Count [7]: 313
- Population Apoptotic (%) [8]: 74%
- Population Fragmented Nuclei (%) [8]: 4%
- Population Healthy Nuclei (%) [8]: 35%
- Population Hoechst High Intensity Objects (%) [8]: 4%
- Population Membrane Permeable-Phenotype (%) [8]: 3%
- Population Mitochondria Different-Phenotype (%) [8]: 95%
- Population Mitotic Cells (%) [8]: 25%
- Population Normal (%) [8]: 95%
- Population Pyknosed Nuclei (%) [8]: 59%
- Population Tubulin-Different-Phenotype (%) [8]: 98%
- Total Cell Count [8]: 180
- Population Apoptotic (%) [9]: 35%
- Population Fragmented Nuclei (%) [9]: 12%
- Population Healthy Nuclei (%) [9]: 40%
- Population Hoechst High Intensity Objects (%) [9]: 15%
- Population Membrane Permeable-Phenotype (%) [9]: 7%
- Population Mitochondria Different-Phenotype (%) [9]: 52%
- Population Mitotic Cells (%) [9]: 64%
- Population Normal (%) [9]: 84%
- Population Pyknosed Nuclei (%) [9]: 46%
- Population Tubulin-Different-Phenotype (%) [9]: 52%
- Total Cell Count [9]: 369
- Population Apoptotic (%) [10]: 16%
- Population Fragmented Nuclei (%) [10]: 4%
- Population Healthy Nuclei (%) [10]: 79%
- Population Hoechst High Intensity Objects (%) [10]: 4%
- Population Membrane Permeable-Phenotype (%) [10]: 10%
- Population Mitochondria Different-Phenotype (%) [10]: 11%
- Population Mitotic Cells (%) [10]: 83%
- Population Normal (%) [10]: 95%
- Population Pyknosed Nuclei (%) [10]: 16%
- Population Tubulin-Different-Phenotype (%) [10]: 38%
- Total Cell Count [10]: 468
- Population Apoptotic (%) [11]: 71%
- Population Fragmented Nuclei (%) [11]: 21%
- Population Healthy Nuclei (%) [11]: 40%
- Population Hoechst High Intensity Objects (%) [11]: 13%
- Population Membrane Permeable-Phenotype (%) [11]: 2%
- Population Mitochondria Different-Phenotype (%) [11]: 93%
- Population Mitotic Cells (%) [11]: 28%
- Population Normal (%) [11]: 86%
- Population Pyknosed Nuclei (%) [11]: 38%
- Population Tubulin-Different-Phenotype (%) [11]: 95%
- Total Cell Count [11]: 362
- Population Apoptotic (%) [12]: 72%
- Population Fragmented Nuclei (%) [12]: 2%
- Population Healthy Nuclei (%) [12]: 70%
- Population Hoechst High Intensity Objects (%) [12]: 4%
- Population Membrane Permeable-Phenotype (%) [12]: 5%
- Population Mitochondria Different-Phenotype (%) [12]: 86%
- Population Mitotic Cells (%) [12]: 27%
- Population Normal (%) [12]: 95%
- Population Pyknosed Nuclei (%) [12]: 26%
- Population Tubulin-Different-Phenotype (%) [12]: 93%
- Total Cell Count [12]: 215
